Laboratory results from ChEMBL document CHEMBL1140381, “Design and studies of novel 5-substituted alkynylpyrimidine nucleosides as potent inhibitors of mycobacteria” (2005).
In brackets after ≈: the same amount, converted by molar mass.

How the values were obtained:
Format in all cases: functional
[1] = system: Mycobacterium tuberculosis variant bovis; experiment: Minimum inhibitory concentration against Mycobacterium bovis
Method in brief: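 Alamar blue microplate assay in 7H9GC. BCG or M. avium ATCC 25291 at 2.5 × 10⁵ CFU/mL final, exposed to compound at 100, 50, 10 and 1 µg/mL in triplicate. Reagent added after 6+ days once growth controls turned pink, read after 24 h visually and by fluorescence. MIC₉₀ taken as the lowest concentration giving ~90% growth inhibition.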

[2] = system: Mycobacterium tuberculosis variant bovis; experiment: Inhibition of growth of Mycobacterium bovis was determined using microplate alamar blue assay at 1 ug/mL concentration with compound dissolved in DMSO
Method in brief: (§1)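 MABA in 7H9GC medium; M. bovis BCG or M. avium ATCC 25291 frozen inocula at 2.5 × 10⁵ CFU/mL final, 100× DMSO stocks diluted into medium. Incubated 6 days, then alamar blue plus 20% Tween-80 added once bacteria-only wells turned pink, read 24 h later by fluorescence. % inhibition = […]. Triplicate wells, three experiments, mean reported.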

[3] = system: Mycobacterium tuberculosis variant bovis; experiment: Inhibition of growth of Mycobacterium bovis was determined using microplate alamar blue assay at 10 ug/mL concentration with compound dissolved in DMSO; method in brief: as §1
[4] = system: Mycobacterium tuberculosis variant bovis; experiment: Inhibition of growth of Mycobacterium bovis was determined using microplate alamar blue assay at 50 ug/mL concentration with compound dissolved in DMSO; method in brief: as §1
[5] = system: Mycobacterium tuberculosis variant bovis; experiment: Inhibition of growth of Mycobacterium bovis was determined using microplate alamar blue assay at 100 ug/mL concentration with compound dissolved in DMSO; method in brief: as §1
[6] = system: Mycobacterium tuberculosis variant bovis; experiment: Inhibition of growth of Mycobacterium bovis was determined using microplate alamar blue assay at 0.5-1 ug/mL concentration with compound dissolved in DMSO

CCCCCCCCCCC#Cc1cn([C@H]2C[C@H](O)[C@@H](CO)O2)c(=O)[nH]c1=O
MIC90 [1]: 50 µg/mL (≈ 127 µM) | inhibition at 1 µg/mL [2]: 25% | inhibition at 10 µg/mL [3]: 70% | inhibition at 50 µg/mL [4]: 90% | inhibition at 100 µg/mL [5]: 90%

CCCCCCCCCCCCC#Cc1cn([C@H]2C[C@H](O)[C@@H](CO)O2)c(=O)[nH]c1=O
MIC90 [1]: 10 µg/mL (≈ 23.8 µM) | inhibition at 1 µg/mL [2]: 33% | inhibition at 10 µg/mL [3]: 90% | inhibition at 50 µg/mL [4]: 90% | inhibition at 100 µg/mL [5]: 90%

CCCCCCCCC#Cc1cn([C@H]2C[C@H](O)[C@@H](CO)O2)c(=O)[nH]c1=O
MIC90 [1]: 100 µg/mL (≈ 274 µM) | inhibition at 10 µg/mL [3]: 0% | inhibition at 50 µg/mL [4]: 50% | inhibition at 100 µg/mL [5]: 90%

CCCCCCCCC#Cc1cn([C@H]2C[C@H](O)[C@@H](CO)O2)c(=O)nc1N
MIC90 [1]: 50 µg/mL (≈ 138 µM) | inhibition at 10 µg/mL [3]: 10% | inhibition at 50 µg/mL [4]: 90% | inhibition at 100 µg/mL [5]: 90%

CCCCCC#Cc1cn([C@H]2C[C@H](O)[C@@H](CO)O2)c(=O)[nH]c1=O
inhibition at 50 µg/mL [4]: 60% | inhibition at 100 µg/mL [5]: 60%

CO[C@H]1/C=C/O[C@@]2(C)Oc3c(C)c(O)c4c(O)c(c(/C=N/N5CCN(C)CC5)c(O)c4c3C2=O)NC(=O)/C(C)=C\C=C\[C@H](C)[C@H](O)[C@@H](C)[C@@H](O)[C@@H](C)[C@H](OC(C)=O)[C@@H]1C [RIFAMPIN]
MIC90 [1]: 1 µg/mL (≈ 1.22 µM) | Inhibition [6]: 100%

CCCCCCCCCCC#Cc1cn([C@H]2C[C@H](O)[C@@H](CO)O2)c(=O)nc1N
MIC90 [1]: 10 µg/mL (≈ 25.5 µM) | inhibition at 1 µg/mL [2]: 25% | inhibition at 10 µg/mL [3]: 90% | inhibition at 50 µg/mL [4]: 90% | inhibition at 100 µg/mL [5]: 90%
